Reference: ChEMBL document CHEMBL5661979, “Pharmacological inhibition of BMK1 suppresses tumor growth through promyelocytic leukemia protein” (Cancer Cell, 2010)

Experiments:
[1] = biological target: Activated CDC42 kinase 1 (Homo sapiens, UniProt Q07912); assay: Inhibition of TNK2 (unknown origin) assessed as remaining activity at 10 uM by ATP-competition binding assay relative to control
[2] = biological target: Serine/threonine-protein kinase 3/4 (Homo sapiens, UniProt Q13043+Q13188); assay: Inhibition of MST1/2 in human HeLa cells lysate pre incubated for 15 mins followed by ATP acyl phosphate probe addition and measured after 10 mins by LC-MS/MS analysis; format: subcellular
[3] = Inhibition of MST4/YSK1 in human HeLa cells lysate pre incubated for 15 mins followed by ATP acyl phosphate probe addition and measured after 10 mins by LC-MS/MS analysis; format: subcellular
[4] = biological target: Eukaryotic translation initiation factor 2-alpha kinase 3 (Homo sapiens, UniProt Q9NZJ5); assay: Inhibition of PEK in human HeLa cells lysate pre incubated for 15 mins followed by ATP acyl phosphate probe addition and measured after 10 mins by LC-MS/MS analysis; format: subcellular
[5] = biological target: Serine/threonine-protein kinase LATS2 (Homo sapiens, UniProt Q9NRM7); assay: Inhibition of LATS2 in human HeLa cells lysate pre incubated for 15 mins followed by ADP acyl phosphate probe addition and measured after 10 mins by LC-MS/MS analysis; format: subcellular
[6] = Inhibition of MST4/YSK1 in human HeLa cells lysate at 10 uM pre incubated for 15 mins followed by ATP acyl phosphate probe addition and measured after 10 mins by LC-MS/MS analysis relative to control; details: 25 min, condition cancer
[7] = biological target: Tyrosine-protein kinase JAK1 (Homo sapiens, UniProt P23458); assay: Inhibition of JAK1 domain 2 in human HeLa cells lysate at 10 uM pre incubated for 15 mins followed by ATP acyl phosphate probe addition and measured after 10 mins by LC-MS/MS analysis relative to control; format: subcellular; details: time 25.0 min
[8] = biological target: T1, Serine/threonine-protein kinase 4 (Homo sapiens) (UniProt Q13043); assay: Inhibition of MST1 in human HeLa cells lysate at 10 uM pre incubated for 15 mins followed by ATP acyl phosphate probe addition and measured after 10 mins by LC-MS/MS analysis relative to control; format: subcellular; details: time 25.0 min
T1 sequence (whole entry): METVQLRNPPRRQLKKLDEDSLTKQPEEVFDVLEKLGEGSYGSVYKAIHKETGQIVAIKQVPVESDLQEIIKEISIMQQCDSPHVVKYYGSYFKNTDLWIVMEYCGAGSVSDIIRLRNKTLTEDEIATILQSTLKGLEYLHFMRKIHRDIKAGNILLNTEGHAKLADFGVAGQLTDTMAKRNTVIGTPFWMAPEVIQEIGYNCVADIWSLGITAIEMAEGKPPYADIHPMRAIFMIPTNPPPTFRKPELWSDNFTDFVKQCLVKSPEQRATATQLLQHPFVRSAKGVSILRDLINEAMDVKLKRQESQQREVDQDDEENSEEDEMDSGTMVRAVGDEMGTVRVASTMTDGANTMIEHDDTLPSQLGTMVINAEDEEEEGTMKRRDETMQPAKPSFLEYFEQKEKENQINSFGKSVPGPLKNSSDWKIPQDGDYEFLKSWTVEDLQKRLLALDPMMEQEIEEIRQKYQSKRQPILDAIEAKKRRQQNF

[9] = biological target: Ribosomal protein S6 kinase alpha-3 (Homo sapiens, UniProt P51812); assay: Inhibition of RSK2 domain 1 active form in human HeLa cells lysate at 2 uM pre incubated for 15 mins followed by ATP acyl phosphate probe addition and measured after 10 mins by LC-MS/MS analysis relative to control; format: subcellular; details: time 25.0 min
[10] = biological target: Cyclin-dependent kinase 8/19 (Homo sapiens, UniProt P49336+Q9BWU1); assay: Inhibition of CDK8/CDK11 in human HeLa cells lysate at 2 uM pre incubated for 15 mins followed by ATP acyl phosphate probe addition and measured after 10 mins by LC-MS/MS analysis relative to control; format: subcellular; details: time 25.0 min
Procedure, shortened: (§1)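 KiNativ profiling in HeLa lysate (5 mg/mL total protein). Lysate incubated 15 min with inhibitor at 50, 10, 2, 0.8 or 0 μM. ATP or ADP acylphosphate probe then added (5 μM final) and reacted 10 min. Reaction stopped with urea and analysed by targeted MS, using up to four fragment ions per kinase peptide-probe conjugate. % inhibition taken against untreated lysate. Run in duplicate.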

[11] = biological target: T2, Serine/threonine-protein kinase A-Raf (Homo sapiens) (UniProt P10398); assay: Inhibition of ARAF in human HeLa cells lysate at 2 uM pre incubated for 15 mins followed by ATP acyl phosphate probe addition and measured after 10 mins by LC-MS/MS analysis relative to control; format: subcellular; details: time 25.0 min
T2 sequence (whole entry): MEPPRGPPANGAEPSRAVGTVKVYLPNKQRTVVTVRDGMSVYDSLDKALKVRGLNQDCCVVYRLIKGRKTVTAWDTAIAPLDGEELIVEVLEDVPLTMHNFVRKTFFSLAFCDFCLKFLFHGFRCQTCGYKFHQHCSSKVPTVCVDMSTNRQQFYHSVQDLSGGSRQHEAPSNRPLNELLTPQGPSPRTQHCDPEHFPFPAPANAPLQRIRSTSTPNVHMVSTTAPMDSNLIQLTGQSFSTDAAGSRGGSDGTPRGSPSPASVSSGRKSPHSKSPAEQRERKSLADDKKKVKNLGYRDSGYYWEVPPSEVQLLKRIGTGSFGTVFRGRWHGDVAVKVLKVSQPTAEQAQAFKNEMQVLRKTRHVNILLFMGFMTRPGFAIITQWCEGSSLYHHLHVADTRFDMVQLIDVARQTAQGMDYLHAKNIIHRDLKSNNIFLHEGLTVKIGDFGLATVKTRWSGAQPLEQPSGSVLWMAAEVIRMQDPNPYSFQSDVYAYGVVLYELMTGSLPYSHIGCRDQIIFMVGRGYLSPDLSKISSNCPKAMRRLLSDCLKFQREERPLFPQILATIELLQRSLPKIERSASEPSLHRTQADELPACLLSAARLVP
Procedure, shortened: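 KiNativ-type profiling in HeLa lysate (5 mg/mL total protein). Lysate preincubated 15 min with inhibitor at 50, 10, 2, 0.8 or 0 μM, then ATP or ADP acylphosphate probe added (5 μM final) for 10 min. Reaction stopped with urea and analysed by targeted MS, using up to four fragment ions per kinase peptide-probe conjugate. % inhibition calculated against untreated lysate. Duplicate reactions.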

[12] = biological target: Cyclin-dependent kinase 10 (Homo sapiens, UniProt Q15131); assay: Inhibition of CDK10 in human HeLa cells lysate at 2 uM pre incubated for 15 mins followed by ATP acyl phosphate probe addition and measured after 10 mins by LC-MS/MS analysis relative to control; format: subcellular; details: time 25.0 min; procedure, shortened: as §1
[13] = Half life in Sprague-Dawley rat at 2 mg/kg, po measured up to 8 hrs by LC-MS/MS analysis; format: ADME, organism-based; details: in vivo
Procedure, shortened: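 Sprague-Dawley rats given one intravenous dose or one oral dose of 2 mg/kg. Plasma drug concentrations were followed over time, with samples taken out to 8 hr after dosing. PK parameters (clearance, volume of distribution, half-life, oral bioavailability, Cmax) were calculated from these concentration–time data.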

[14] = Oral bioavailability in Sprague-Dawley rat at 2 mg/kg measured up to 8 hrs by LC-MS/MS analysis; format: ADME, organism-based; details: in vivo

Sequence of Activated CDC42 kinase 1 (Q07912 whole entry, looked up): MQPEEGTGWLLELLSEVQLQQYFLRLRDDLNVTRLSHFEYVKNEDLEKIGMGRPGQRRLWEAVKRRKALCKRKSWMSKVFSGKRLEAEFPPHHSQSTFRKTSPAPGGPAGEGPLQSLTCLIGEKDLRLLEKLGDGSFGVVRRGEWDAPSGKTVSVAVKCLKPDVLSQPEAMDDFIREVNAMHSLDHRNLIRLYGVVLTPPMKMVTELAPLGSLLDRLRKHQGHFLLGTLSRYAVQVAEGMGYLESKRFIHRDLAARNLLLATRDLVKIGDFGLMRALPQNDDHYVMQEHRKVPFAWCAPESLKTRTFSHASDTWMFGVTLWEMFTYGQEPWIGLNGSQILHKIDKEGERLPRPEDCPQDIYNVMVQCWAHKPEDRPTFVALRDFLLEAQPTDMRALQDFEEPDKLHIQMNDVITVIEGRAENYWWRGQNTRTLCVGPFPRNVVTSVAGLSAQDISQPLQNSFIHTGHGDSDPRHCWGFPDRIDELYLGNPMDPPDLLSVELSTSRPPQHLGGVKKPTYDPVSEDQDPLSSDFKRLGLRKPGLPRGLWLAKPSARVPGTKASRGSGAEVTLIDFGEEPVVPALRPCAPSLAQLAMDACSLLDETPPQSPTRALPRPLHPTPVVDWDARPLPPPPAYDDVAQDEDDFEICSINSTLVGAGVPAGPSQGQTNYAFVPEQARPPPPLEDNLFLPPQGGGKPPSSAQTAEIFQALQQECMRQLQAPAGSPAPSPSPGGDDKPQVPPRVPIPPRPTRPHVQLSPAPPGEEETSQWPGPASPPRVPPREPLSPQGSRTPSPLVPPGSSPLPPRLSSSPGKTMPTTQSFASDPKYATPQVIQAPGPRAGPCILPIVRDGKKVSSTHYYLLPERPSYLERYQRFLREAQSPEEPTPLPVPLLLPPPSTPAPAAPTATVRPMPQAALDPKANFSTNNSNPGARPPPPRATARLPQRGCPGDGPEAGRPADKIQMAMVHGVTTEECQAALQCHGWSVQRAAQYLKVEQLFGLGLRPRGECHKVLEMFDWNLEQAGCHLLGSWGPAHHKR
Sequence of Ribosomal protein S6 kinase alpha-3 (P51812 whole entry, the tested form may be a part): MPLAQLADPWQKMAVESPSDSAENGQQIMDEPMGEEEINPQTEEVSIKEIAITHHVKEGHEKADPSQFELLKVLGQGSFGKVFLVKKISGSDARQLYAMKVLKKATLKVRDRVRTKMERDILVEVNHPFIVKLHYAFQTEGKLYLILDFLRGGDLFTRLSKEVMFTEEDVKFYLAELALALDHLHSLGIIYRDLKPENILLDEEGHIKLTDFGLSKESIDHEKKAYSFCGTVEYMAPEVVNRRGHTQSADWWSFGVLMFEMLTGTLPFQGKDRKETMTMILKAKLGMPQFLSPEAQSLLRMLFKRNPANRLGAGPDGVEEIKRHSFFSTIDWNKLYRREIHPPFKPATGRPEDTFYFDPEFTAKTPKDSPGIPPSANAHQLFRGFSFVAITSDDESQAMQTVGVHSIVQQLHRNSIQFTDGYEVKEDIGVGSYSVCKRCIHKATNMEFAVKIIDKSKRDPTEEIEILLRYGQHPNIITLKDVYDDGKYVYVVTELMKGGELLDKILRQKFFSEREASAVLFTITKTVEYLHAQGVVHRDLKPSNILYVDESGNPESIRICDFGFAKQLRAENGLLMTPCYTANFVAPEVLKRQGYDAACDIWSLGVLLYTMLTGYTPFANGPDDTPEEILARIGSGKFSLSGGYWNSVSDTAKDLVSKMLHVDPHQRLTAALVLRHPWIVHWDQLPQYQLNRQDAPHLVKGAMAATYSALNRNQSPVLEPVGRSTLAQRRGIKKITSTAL
Sequence of Tyrosine-protein kinase JAK1 (P23458 whole entry, the tested form may be a part): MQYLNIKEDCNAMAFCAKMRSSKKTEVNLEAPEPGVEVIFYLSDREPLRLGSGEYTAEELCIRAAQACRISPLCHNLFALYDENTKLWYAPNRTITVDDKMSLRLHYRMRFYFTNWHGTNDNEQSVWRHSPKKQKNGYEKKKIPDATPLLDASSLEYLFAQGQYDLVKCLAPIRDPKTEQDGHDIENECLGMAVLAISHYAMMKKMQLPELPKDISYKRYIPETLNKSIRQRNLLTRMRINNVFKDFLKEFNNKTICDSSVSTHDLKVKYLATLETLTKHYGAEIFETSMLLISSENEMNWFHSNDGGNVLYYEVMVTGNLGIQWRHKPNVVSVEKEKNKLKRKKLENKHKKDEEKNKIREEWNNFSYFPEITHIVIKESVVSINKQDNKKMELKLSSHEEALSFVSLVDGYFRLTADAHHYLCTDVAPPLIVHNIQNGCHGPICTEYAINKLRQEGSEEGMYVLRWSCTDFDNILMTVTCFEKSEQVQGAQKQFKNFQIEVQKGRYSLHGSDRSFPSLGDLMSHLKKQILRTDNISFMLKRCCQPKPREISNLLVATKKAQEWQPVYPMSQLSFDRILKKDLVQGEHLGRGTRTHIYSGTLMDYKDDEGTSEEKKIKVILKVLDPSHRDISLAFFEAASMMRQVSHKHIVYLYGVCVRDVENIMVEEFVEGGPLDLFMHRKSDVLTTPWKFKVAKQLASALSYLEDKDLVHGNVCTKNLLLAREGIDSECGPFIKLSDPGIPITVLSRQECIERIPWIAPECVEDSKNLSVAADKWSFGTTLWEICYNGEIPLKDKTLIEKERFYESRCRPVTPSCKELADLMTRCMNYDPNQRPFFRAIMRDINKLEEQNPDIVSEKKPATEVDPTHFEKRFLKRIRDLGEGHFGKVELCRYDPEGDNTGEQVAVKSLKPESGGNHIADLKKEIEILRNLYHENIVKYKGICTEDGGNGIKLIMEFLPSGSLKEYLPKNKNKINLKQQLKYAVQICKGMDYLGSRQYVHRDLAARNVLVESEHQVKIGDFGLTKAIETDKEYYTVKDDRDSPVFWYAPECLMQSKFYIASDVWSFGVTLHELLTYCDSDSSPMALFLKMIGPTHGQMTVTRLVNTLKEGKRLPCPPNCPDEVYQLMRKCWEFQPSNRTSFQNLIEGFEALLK
Sequence of Eukaryotic translation initiation factor 2-alpha kinase 3 (Q9NZJ5 whole entry): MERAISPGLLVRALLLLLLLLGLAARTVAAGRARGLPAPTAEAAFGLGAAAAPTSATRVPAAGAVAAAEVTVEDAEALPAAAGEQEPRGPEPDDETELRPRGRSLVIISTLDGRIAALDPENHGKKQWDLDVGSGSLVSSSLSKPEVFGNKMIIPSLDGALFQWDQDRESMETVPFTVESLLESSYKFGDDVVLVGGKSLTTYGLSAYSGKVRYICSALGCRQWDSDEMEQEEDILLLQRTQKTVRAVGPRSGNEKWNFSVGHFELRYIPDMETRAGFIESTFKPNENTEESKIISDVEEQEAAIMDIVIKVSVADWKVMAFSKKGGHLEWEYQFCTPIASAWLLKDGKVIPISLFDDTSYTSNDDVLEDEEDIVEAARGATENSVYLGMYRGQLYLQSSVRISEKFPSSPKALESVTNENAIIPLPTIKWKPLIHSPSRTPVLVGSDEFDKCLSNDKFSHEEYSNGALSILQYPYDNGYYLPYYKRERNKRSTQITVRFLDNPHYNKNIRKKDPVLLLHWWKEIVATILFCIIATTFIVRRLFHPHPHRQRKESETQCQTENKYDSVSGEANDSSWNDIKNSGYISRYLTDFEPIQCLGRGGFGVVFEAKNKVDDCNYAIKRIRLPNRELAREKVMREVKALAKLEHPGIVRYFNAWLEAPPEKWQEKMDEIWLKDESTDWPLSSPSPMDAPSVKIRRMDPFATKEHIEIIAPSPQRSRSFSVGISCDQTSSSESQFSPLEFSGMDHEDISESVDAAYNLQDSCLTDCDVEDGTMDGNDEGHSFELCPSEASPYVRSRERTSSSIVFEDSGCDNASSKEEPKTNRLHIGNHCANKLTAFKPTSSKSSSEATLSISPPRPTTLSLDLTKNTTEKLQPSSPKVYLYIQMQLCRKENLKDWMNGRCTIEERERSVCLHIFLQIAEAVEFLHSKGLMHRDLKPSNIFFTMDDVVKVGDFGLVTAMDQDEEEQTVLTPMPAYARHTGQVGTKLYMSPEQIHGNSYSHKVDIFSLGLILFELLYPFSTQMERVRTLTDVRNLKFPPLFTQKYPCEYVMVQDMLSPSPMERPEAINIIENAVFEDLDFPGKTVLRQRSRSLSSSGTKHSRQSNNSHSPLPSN
Sequence of Cyclin-dependent kinase 8/19 (P49336 whole entry, looked up, the tested form may be a part): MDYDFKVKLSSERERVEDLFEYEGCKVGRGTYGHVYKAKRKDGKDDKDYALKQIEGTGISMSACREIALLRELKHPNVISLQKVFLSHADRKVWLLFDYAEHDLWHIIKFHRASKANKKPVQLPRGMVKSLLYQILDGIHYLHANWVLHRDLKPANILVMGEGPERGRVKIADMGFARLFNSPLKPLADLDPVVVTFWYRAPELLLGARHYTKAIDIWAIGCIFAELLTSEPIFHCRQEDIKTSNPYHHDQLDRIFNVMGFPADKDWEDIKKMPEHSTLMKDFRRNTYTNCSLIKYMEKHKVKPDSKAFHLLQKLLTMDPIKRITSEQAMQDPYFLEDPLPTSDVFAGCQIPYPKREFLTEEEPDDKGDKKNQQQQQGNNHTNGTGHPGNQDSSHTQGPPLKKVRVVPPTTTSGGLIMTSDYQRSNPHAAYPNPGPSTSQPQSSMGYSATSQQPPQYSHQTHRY
Sequence of Cyclin-dependent kinase 8/19 (Q9BWU1 whole entry, looked up, the tested form may be a part): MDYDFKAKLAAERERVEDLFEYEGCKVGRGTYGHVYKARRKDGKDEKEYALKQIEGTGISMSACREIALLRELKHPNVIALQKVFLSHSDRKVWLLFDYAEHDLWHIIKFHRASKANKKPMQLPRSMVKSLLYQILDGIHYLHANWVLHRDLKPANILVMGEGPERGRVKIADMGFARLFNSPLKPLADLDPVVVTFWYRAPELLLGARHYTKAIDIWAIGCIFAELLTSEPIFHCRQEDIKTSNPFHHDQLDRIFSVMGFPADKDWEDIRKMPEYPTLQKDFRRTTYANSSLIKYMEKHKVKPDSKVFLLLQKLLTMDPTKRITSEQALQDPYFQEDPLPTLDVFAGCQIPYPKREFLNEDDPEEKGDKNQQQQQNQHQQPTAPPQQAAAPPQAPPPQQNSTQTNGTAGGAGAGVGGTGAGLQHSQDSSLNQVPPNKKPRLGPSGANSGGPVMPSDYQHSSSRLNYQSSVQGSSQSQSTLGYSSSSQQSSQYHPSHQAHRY

## CCOc1cc(N2CCC(O)CC2)ccc1Nc1ncc2c(n1)N(C)c1ccccc1C(=O)N2C
[1]
  Activity: 17%
[2]
  IC50: > 50 µM
[3]
  IC50: > 50 µM
[4]
  IC50: > 50 µM
[5]
  IC50: > 50 µM
[6]
  inhibition at 10 µM: 5.1%
[7]
  inhibition: -5.7%
[8]
  inhibition: 1.1%
[9]
  inhibition: 8.2%
[10]
  inhibition: -7.5%
[11]
  inhibition: 3.3%
[12]
  inhibition: 3.7%
[13]
  half-life: 3.4 h
[14]
  bioavailability: 69%
